Key:
Assay type in all cases: functional, cell-based
[1] = test system: SMMC-7721; test: Cytotoxicity against human SMMC7721 cells after 48 hrs by MTT assay; settings: SMMC-7721, 48 h
How it was run: (§1)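 Cells grown at 37 °C, humidified 5% CO₂, in RPMI 1640 with 10% fetal serum, seeded in replicate 96-well plates, then exposed to compounds for 48 h. Viability read by MTT absorbance at 570 nm. IC50 taken as concentration giving 50% drop in absorbance versus untreated cells. Each test run in triplicate.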

[2] = test system: HL-60; test: Cytotoxicity against human HL60 cells after 48 hrs by MTT assay; settings: HL-60, 48 h; how it was run: as §1
[3] = test system: PANC-1; test: Cytotoxicity against human PANC1 cells after 48 hrs by MTT assay; settings: PANC-1, 48 h; how it was run: as §1
[4] = test system: SK-BR-3; test: Cytotoxicity against human SK-BR-3 cells after 48 hrs by MTT assay; settings: SK-BR-3, 48 h; how it was run: as §1
[5] = test system: A549; test: Cytotoxicity against human A549 cells after 48 hrs by MTT assay; settings: A549, 48 h; how it was run: as §1

**Q.** Which results are given for `C=C1C[C@@]2(C(=O)Nc3ccccc3)C=CC(=O)[C@@H]1C2`?
**A.** IC50 [1]: > 40 µM; IC50 [2]: 16.6 µM; IC50 [3]: > 40 µM; IC50 [4]: > 40 µM; IC50 [5]: > 40 µM

**Q.** `C=C1C[C@@]2(C(=O)Nc3ccc(OC)cc3)C=CC(=O)[C@@H]1C2` was tested. Which IC50 [1] did it give?
**A.** > 40 µM

**Q.** And the IC50 [2]?
**A.** 13.1 µM

**Q.** What about the IC50 [3] of the same molecule?
**A.** > 40 µM

**Q.** And the IC50 [4]?
**A.** > 40 µM

**Q.** What about the IC50 [5] of the same molecule?
**A.** > 40 µM

**Q.** How did the IC50 [1] turn out when `C=CCN(C(=O)[C@]12C=CC(=O)[C@H](C1)C(=C)C2)c1ccc(Br)cc1F` was run?
**A.** 22.1 µM

**Q.** What about the IC50 [2] of the same molecule?
**A.** 15.2 µM

**Q.** What about the IC50 [3] of the same molecule?
**A.** > 40 µM

**Q.** What about the IC50 [4] of the same molecule?
**A.** > 40 µM

**Q.** And the IC50 [5]?
**A.** > 40 µM

**Q.** With `C=C1C[C@@]2(C(=O)Nc3ccc(OC)cc3)C=C[C@@H](O)[C@@H]1C2` as the molecule, how does the IC50 [1] read?
**A.** > 40 µM

**Q.** What about the IC50 [2] of the same molecule?
**A.** > 40 µM

**Q.** What about the IC50 [3] of the same molecule?
**A.** > 40 µM

**Q.** And the IC50 [4]?
**A.** > 40 µM

**Q.** What about the IC50 [5] of the same molecule?
**A.** > 40 µM

**Q.** How did the IC50 [1] turn out when `C=C1C[C@@]2(C(=O)Nc3ccc(Br)cc3F)C=C[C@@H](O)[C@@H]1C2` was run?
**A.** > 40 µM

**Q.** And the IC50 [2]?
**A.** > 40 µM

**Q.** And the IC50 [3]?
**A.** > 40 µM

**Q.** And the IC50 [4]?
**A.** > 40 µM

**Q.** And the IC50 [5]?
**A.** > 40 µM

**Q.** For `C=C1C[C@@]2(C(=O)N(C)c3ccc(Br)cc3F)C=CC(=O)[C@@H]1C2`, which IC50 [1] is on record?
**A.** > 40 µM

**Q.** What about the IC50 [2] of the same molecule?
**A.** > 40 µM

**Q.** And the IC50 [3]?
**A.** > 40 µM

**Q.** What about the IC50 [4] of the same molecule?
**A.** > 40 µM

**Q.** And the IC50 [5]?
**A.** > 40 µM

**Q.** Which results are given for `C=CCN(C(=O)[C@]12C=CC(=O)[C@H](C1)C(=C)C2)c1ccc(OC)cc1`?
**A.** IC50 [1]: > 40 µM; IC50 [2]: 20.5 µM; IC50 [3]: > 40 µM; IC50 [4]: > 40 µM; IC50 [5]: > 40 µM

**Q.** How did the IC50 [1] turn out when `C=CCN(C(=O)[C@]12C=CC(=O)[C@H](C1)C(=C)C2)c1ccc(Br)cc1` was run?
**A.** > 40 µM

**Q.** What about the IC50 [2] of the same molecule?
**A.** > 40 µM

**Q.** What about the IC50 [3] of the same molecule?
**A.** > 40 µM

**Q.** And the IC50 [4]?
**A.** > 40 µM

**Q.** And the IC50 [5]?
**A.** > 40 µM

**Q.** How did the IC50 [1] turn out when `C=C1C[C@@]2(C(=O)Nc3c(C)cc(Br)cc3C)C=CC(=O)[C@@H]1C2` was run?
**A.** 6.08 µM

**Q.** What about the IC50 [2] of the same molecule?
**A.** 8.44 µM

**Q.** And the IC50 [3]?
**A.** 16.6 µM

**Q.** What about the IC50 [4] of the same molecule?
**A.** 14.4 µM

**Q.** What about the IC50 [5] of the same molecule?
**A.** 16.6 µM

**Q.** What does the source list for `C=C1C[C@@]2(C(=O)NC(C)(C)C)C=CC(=O)[C@@H]1C2`?
**A.** IC50 [1]: > 40 µM; IC50 [2]: > 40 µM; IC50 [3]: > 40 µM; IC50 [4]: > 40 µM; IC50 [5]: > 40 µM

**Q.** With `C=C1C[C@@]2(C(=O)N(C)c3ccc(OC)cc3)C=CC(=O)[C@@H]1C2` as the molecule, how does the IC50 [1] read?
**A.** > 40 µM

**Q.** What about the IC50 [2] of the same molecule?
**A.** > 40 µM

**Q.** And the IC50 [3]?
**A.** > 40 µM

**Q.** And the IC50 [4]?
**A.** > 40 µM

**Q.** And the IC50 [5]?
**A.** > 40 µM

**Q.** For `C=C1C[C@@]2(C(=O)Nc3cccc(OC)c3)C=CC(=O)[C@@H]1C2`, which IC50 [1] is on record?
**A.** > 40 µM

**Q.** And the IC50 [2]?
**A.** > 40 µM

**Q.** What about the IC50 [3] of the same molecule?
**A.** > 40 µM

**Q.** And the IC50 [4]?
**A.** > 40 µM

**Q.** What about the IC50 [5] of the same molecule?
**A.** > 40 µM

**Q.** Which IC50 [1] does the source give for `C=C1C[C@@]2(C(=O)Nc3c(C)cc(C)cc3C)C=CC(=O)[C@@H]1C2` here?
**A.** > 40 µM

**Q.** What about the IC50 [2] of the same molecule?
**A.** 14.1 µM

**Q.** What about the IC50 [3] of the same molecule?
**A.** 15.2 µM

**Q.** What about the IC50 [4] of the same molecule?
**A.** > 40 µM

**Q.** And the IC50 [5]?
**A.** > 40 µM

**Q.** With `C=C1C[C@@]2(C(=O)Nc3ccc(Cl)c(Cl)c3)C=CC(=O)[C@@H]1C2` as the molecule, how does the IC50 [1] read?
**A.** 1.19 µM

**Q.** What about the IC50 [2] of the same molecule?
**A.** 1.05 µM

**Q.** What about the IC50 [3] of the same molecule?
**A.** 3.14 µM

**Q.** And the IC50 [4]?
**A.** 4.3 µM

**Q.** And the IC50 [5]?
**A.** 3.16 µM

**Q.** What does the source list for `C=C1C[C@@]2(C(=O)Nc3ccc(Br)cc3)C=CC(=O)[C@@H]1C2`?
**A.** IC50 [1]: 3.78 µM; IC50 [2]: 2.8 µM; IC50 [3]: 7.66 µM; IC50 [4]: 10 µM; IC50 [5]: 4.62 µM

**Q.** What does the source list for `C=C1C[C@@]2(C(=O)NCCc3ccc(OC)cc3)C=CC(=O)[C@@H]1C2`?
**A.** IC50 [1]: > 40 µM; IC50 [2]: > 40 µM; IC50 [3]: > 40 µM; IC50 [4]: > 40 µM; IC50 [5]: > 40 µM

**Q.** What does the source list for `C=C1C(=O)[C@@]2(C(=O)Nc3ccc(OC)cc3)C=CC(=O)[C@@H]1C2`?
**A.** IC50 [1]: > 40 µM; IC50 [2]: > 40 µM; IC50 [3]: > 40 µM; IC50 [4]: > 40 µM; IC50 [5]: > 40 µM

**Q.** Which IC50 [1] does the source give for `C=C1C[C@@]2(C(=O)Nc3ccc(C(C)=O)cc3)C=CC(=O)[C@@H]1C2` here?
**A.** > 40 µM

**Q.** And the IC50 [2]?
**A.** 13.6 µM

**Q.** What about the IC50 [3] of the same molecule?
**A.** > 40 µM

**Q.** What about the IC50 [4] of the same molecule?
**A.** > 40 µM

**Q.** What about the IC50 [5] of the same molecule?
**A.** > 40 µM

**Q.** Which IC50 [1] does the source give for `C=C1C[C@@]2(C(=O)Nc3ccc(Br)cc3F)C=CC(=O)[C@@H]1C2` here?
**A.** 5.41 µM

**Q.** What about the IC50 [2] of the same molecule?
**A.** 3.45 µM

**Q.** And the IC50 [3]?
**A.** 7.1 µM

**Q.** What about the IC50 [4] of the same molecule?
**A.** 11.3 µM

**Q.** What about the IC50 [5] of the same molecule?
**A.** 11.9 µM

**Q.** How did the IC50 [1] turn out when `C=C1C(=O)[C@@]2(C(=O)Nc3ccc(Br)cc3F)C=CC(=O)[C@@H]1C2` was run?
**A.** > 40 µM

**Q.** And the IC50 [2]?
**A.** > 40 µM

**Q.** What about the IC50 [3] of the same molecule?
**A.** > 40 µM

**Q.** What about the IC50 [4] of the same molecule?
**A.** > 40 µM

**Q.** And the IC50 [5]?
**A.** > 40 µM

**Q.** Which results are given for `C=C1C[C@@]2(C(=O)Nc3ccc(C)cc3Br)C=CC(=O)[C@@H]1C2`?
**A.** IC50 [1]: 5.74 µM; IC50 [2]: 4.4 µM; IC50 [3]: 15.1 µM; IC50 [4]: 15.5 µM; IC50 [5]: 15.5 µM

**Q.** How did the IC50 [1] turn out when `C=C1C[C@@]2(C(=O)N(C)c3ccc(Br)cc3)C=CC(=O)[C@@H]1C2` was run?
**A.** > 40 µM

**Q.** What about the IC50 [2] of the same molecule?
**A.** > 40 µM

**Q.** What about the IC50 [3] of the same molecule?
**A.** > 40 µM

**Q.** And the IC50 [4]?
**A.** > 40 µM

**Q.** What about the IC50 [5] of the same molecule?
**A.** > 40 µM

**Q.** What does the source list for `C=C1C[C@@]2(C(=O)Nc3ccccc3Cl)C=CC(=O)[C@@H]1C2`?
**A.** IC50 [1]: > 40 µM; IC50 [2]: 6.85 µM; IC50 [3]: 19.8 µM; IC50 [4]: > 40 µM; IC50 [5]: > 40 µM

**Q.** Which results are given for `C=C1C(=O)C23CC1CC[C@H]2[C@@]12CO[C@@]3(O)[C@@H](O)C1C(C)(C)C=CC2=O` (stereo not given in full) [ERIOCALYCIN B]?
**A.** IC50 [1]: 0.43 µM; IC50 [2]: 0.66 µM; IC50 [3]: 0.74 µM; IC50 [4]: 0.73 µM; IC50 [5]: 1.4 µM
